Reference: ChEMBL document CHEMBL2146434, “Synthesis and biological evaluation of new amino acid and dipeptide derivatives of neocryptolepine as anticancer agents” (J Med Chem, 2012)
Structures can show the parent of a compound that is named as a salt. One block for each molecule: values may come before it.

Experiments:
[1] = Solubility of the compound in water; format: physicochemical; conditions: buffer
KB = test: Cytotoxicity against human KB cells after 72 hrs by SRB assay; format: functional, cell-based
[2] = Octanol-water partition coefficient, log P of the compound in citric buffer at pH 2.5 by spectrophotometric analysis; format: physicochemical
Procedure, shortened: (§1)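 Octanol–water partitioning, with log P defined as log(C_octanol/C_water). Compound in the aqueous phase was measured spectrophotometrically, and octanol content was obtained by subtracting the supernatant concentration from the total. Values are the mean of two independent experiments, each run in triplicate.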

[3] = test system: Lewis lung carcinoma cell line; test: Antineoplastic activity against mouse LLC cells xenografted in C57BL/6 mouse assessed as tumor growth inhibition at 30 mg/kg/day, ip administered on day 9 to day 12 of tumor implantation measured on day 11; format: functional; conditions: route intraperitoneal, read-out: TGI
Procedure, shortened: (§2)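 Mice bore Lewis lung carcinoma (LLC) inoculated subcutaneously and received test agents intraperitoneally at 15–50 mg kg⁻¹ day⁻¹ from day 9 or day 10. A single 100 mg/kg cyclophosphamide dose was the cytostatic control. Tumor growth was followed as the group median, and TGI% was calculated from medians versus untreated controls. Significance was tested by nonparametric Kruskal–Wallis multiple comparison, p < 0.05.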

[4] = test system: Lewis lung carcinoma cell line; test: Antineoplastic activity against mouse LLC cells xenografted in C57BL/6 mouse assessed as tumor growth inhibition at 30 mg/kg/day, ip administered on day 9 to day 12 of tumor implantation measured on day 23; format: functional; conditions: route intraperitoneal, read-out: TGI; procedure, shortened: as §2
Mus musculus [5] = test: Toxicity in C57BL/6 mouse xenografted with mouse LLC cells assessed as body weight loss at 30 mg/kg/day, sc administered on day 9 to day 12 of tumor implantation; format: organism-based; parameters: route subcutaneous; conditions: in vivo
Procedure, shortened: (§3)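 Mouse Lewis lung carcinoma (LLC) cells inoculated sc into mice. Daily dosing from day 9: 15 mg kg⁻¹ day⁻¹ through day 13 or 30 mg kg⁻¹ day⁻¹ through day 12; 25 or 50 mg kg⁻¹ day⁻¹ through day 13. Route is given as ip in tables and text but sc in figure legends. Body weight monitored for loss alongside tumor growth. Single 100 mg/kg cyclophosphamide dose as cytostatic control.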

[6] = test system: Lewis lung carcinoma cell line; test: Antineoplastic activity against mouse LLC cells xenografted in C57BL/6 mouse assessed as tumor growth inhibition at 15 mg/kg/day, ip administered on day 9 to day 13 of tumor implantation measured on day 21; format: functional; conditions: route intraperitoneal, read-out: TGI; procedure, shortened: as §2
[7] = test system: Lewis lung carcinoma cell line; test: Antineoplastic activity against mouse LLC cells xenografted in C57BL/6 mouse assessed as tumor growth inhibition at 15 mg/kg/day, ip administered on day 9 to day 13 of tumor implantation measured on day 23; format: functional; conditions: route intraperitoneal, read-out: TGI; procedure, shortened: as §2
[8] = Ratio of IC50 for compound to ratio of IC50 for DiMIQ for BALB mouse 3T3 cells; format: cell-based; conditions: read-out: Ratio IC50
Mus musculus [9] = test: Toxicity in C57BL/6 mouse xenografted with mouse LLC cells assessed as body weight loss at 30 mg/kg/day, ip administered on day 9 to day 12 of tumor implantation; format: organism-based; parameters: route intraperitoneal; conditions: in vivo; procedure, shortened: as §3
[10] = Dissociation constant, pKa of the compound in PBS buffer at 5 uM at pH 2 to 10 by UV-spectrophotometric analysis; format: physicochemical
Procedure, shortened: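 UV spectrophotometric titration at a final compound concentration of 5 μM. At this concentration the absorbance–concentration relationship stayed linear. pKa was read from spectral changes across pH.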

Mus musculus [11] = test: Toxicity in C57BL/6 mouse xenografted with mouse LLC cells at 15 mg/kg/day, ip administered on day 9 to day 13 of tumor implantation; format: organism-based; parameters: route intraperitoneal; conditions: in vivo; procedure, shortened: as §3
[12] = Octanol-water partition coefficient, log P of the compound in PBS buffer at pH 7.4 by spectrophotometric analysis; format: physicochemical; procedure, shortened: as §1
[13] = test system: Lewis lung carcinoma cell line; test: Antineoplastic activity against mouse LLC cells xenografted in C57BL/6 mouse assessed as tumor growth inhibition at 30 mg/kg/day, ip administered on day 9 to day 12 of tumor implantation measured on day 16; format: functional; conditions: route intraperitoneal, read-out: TGI; procedure, shortened: as §2
[14] = test system: Lewis lung carcinoma cell line; test: Antineoplastic activity against mouse LLC cells xenografted in C57BL/6 mouse assessed as tumor growth inhibition at 15 mg/kg/day, ip administered on day 9 to day 13 of tumor implantation measured on day 18; format: functional; conditions: route intraperitoneal, read-out: TGI; procedure, shortened: as §2
[15] = test system: Lewis lung carcinoma cell line; test: Antineoplastic activity against mouse LLC cells xenografted in C57BL/6 mouse assessed as tumor growth inhibition at 30 mg/kg/day, ip administered on day 9 to day 12 of tumor implantation measured on day 18; format: functional; conditions: route intraperitoneal, read-out: TGI; procedure, shortened: as §2
[16] = test system: Lewis lung carcinoma cell line; test: Antineoplastic activity against mouse LLC cells xenografted in C57BL/6 mouse assessed as tumor growth inhibition at 30 mg/kg/day, ip administered on day 9 to day 12 of tumor implantation measured on day 21; format: functional; conditions: route intraperitoneal, read-out: TGI; procedure, shortened: as §2
Mus musculus [17] = test: Toxicity in C57BL/6 mouse xenografted with mouse LLC cells assessed as body weight loss at 15 mg/kg/day, ip administered on day 9 to day 13 of tumor implantation; format: organism-based; parameters: route intraperitoneal; conditions: in vivo
Procedure, shortened: (§4)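 Body weight was tracked in C57BL/6 mice bearing subcutaneously inoculated LLC during therapy given daily from day 9 to day 13. A single 100 mg/kg dose of cyclophosphamide served as the cytostatic control group.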

[18] = test system: Lewis lung carcinoma cell line; test: Antineoplastic activity against mouse LLC cells xenografted in C57BL/6 mouse assessed as tumor growth inhibition at 15 mg/kg/day, ip administered on day 9 to day 13 of tumor implantation measured on day 11; format: functional; conditions: route intraperitoneal, read-out: TGI; procedure, shortened: as §2
LoVo = test: Cytotoxicity against human LoVo cells after 72 hrs by SRB assay; format: functional, cell-based
Procedure, shortened: (§5)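 IC50 is the compound concentration giving 50% inhibition of cell proliferation. It was determined on normal mouse BALB/3T3 fibroblasts and on human A549, MCF-7 and LoVo cancer lines, with doxorubicin hydrochloride and DiMIQ as reference compounds.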

[19] = test system: Lewis lung carcinoma cell line; test: Antineoplastic activity against mouse LLC cells xenografted in C57BL/6 mouse assessed as tumor growth inhibition at 15 mg/kg/day, ip administered on day 9 to day 13 of tumor implantation measured on day 14; format: functional; conditions: route intraperitoneal, read-out: TGI; procedure, shortened: as §2
Mus musculus [20] = test: Toxicity in C57BL/6 mouse xenografted with mouse LLC cells assessed as body weight loss at 15 mg/kg/day, sc administered on day 9 to day 13 of tumor implantation; format: organism-based; parameters: route subcutaneous; conditions: in vivo; procedure, shortened: as §4
MCF7 = test: Cytotoxicity against human MCF7 cells after 72 hrs by SRB assay; format: functional, cell-based; conditions: MCF7, 72 h; procedure, shortened: as §5
A549 = test: Cytotoxicity against human A549 cells after 72 hrs by SRB assay; format: functional, cell-based; conditions: A549, 72 h; procedure, shortened: as §5
[21] = test system: Lewis lung carcinoma cell line; test: Antineoplastic activity against mouse LLC cells xenografted in C57BL/6 mouse assessed as tumor growth inhibition at 15 mg/kg/day, ip administered on day 9 to day 13 of tumor implantation measured on day 16; format: functional; conditions: route intraperitoneal, read-out: TGI; procedure, shortened: as §2
[22] = test system: Lewis lung carcinoma cell line; test: Antineoplastic activity against mouse LLC cells xenografted in C57BL/6 mouse assessed as tumor growth inhibition at 30 mg/kg/day, ip administered on day 9 to day 12 of tumor implantation measured on day 14; format: functional; conditions: route intraperitoneal, read-out: TGI; procedure, shortened: as §2
Mus musculus [23] = test: Toxicity in C57BL/6 mouse xenografted with mouse LLC cells assessed as body weight loss at 50 mg/kg/day, sc administered on day 9 to day 13 of tumor implantation; format: organism-based; parameters: route subcutaneous; conditions: in vivo; procedure, shortened: as §3
Mus musculus [24] = test: Toxicity in C57BL/6 mouse xenografted with mouse LLC cells at 30 mg/kg/day, ip administered on day 9 to day 12 of tumor implantation; format: organism-based; parameters: route intraperitoneal; conditions: in vivo; procedure, shortened: as §3
[25] = Toxicity in human erythrocytes assessed as hemolysis at 0.3 mM after 30 mins by spectrophotometric analysis; format: cell-based, Erythrocyte; conditions: read-out: Activity
Procedure, shortened: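 Human erythrocyte suspension under isotonic conditions (pH 7.4, hematocrit 50%). Compound added across a concentration series and incubated 30 min at 37 °C before hemolysis was scored. Mean ± SD of three individual determinations. Statistics by Mann–Whitney U test, p < 0.05.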

solubility [1]: soluble
SMILES: Cc1c2c3cc(NC(=O)[C@H](N)Cc4cnc[nH]4)ccc3nc-2n(C)c2ccccc12.Cl
IC50 (KB): 4850 nM

logP [2]: -1.9
pKa at 5 µM [10]: 7.2
logD [12]: 1.4
solubility [1]: soluble
SMILES: Cc1c2c3cc(NC(=O)[C@@H]4CCCN4)ccc3nc-2n(C)c2ccccc12.Cl.Cl
inhibition in vivo at 30 mg/kg/day [3]: 61.2%
inhibition in vivo at 30 mg/kg/day [4]: 41.1%
Activity (Mus musculus [5]): <= 15%
inhibition in vivo at 15 mg/kg/day [6]: 0%
inhibition in vivo at 15 mg/kg/day [7]: 24.6%
selectivity ratio [8]: 5
Activity (Mus musculus [9]): <= 15%
Activity (Mus musculus [11]): Toxic
inhibition in vivo at 30 mg/kg/day [13]: 75.8%
inhibition in vivo at 15 mg/kg/day [14]: 8.38%
inhibition in vivo at 30 mg/kg/day [15]: 50%
inhibition in vivo at 30 mg/kg/day [16]: 37.9%
Activity (Mus musculus [17]): <= 15%
inhibition in vivo at 15 mg/kg/day [18]: 42%
IC50 (LoVo): 810 nM
inhibition in vivo at 15 mg/kg/day [19]: 42.6%
Activity (Mus musculus [20]): <= 15%
IC50 (MCF7): 820 nM
IC50 (A549): 480 nM
inhibition in vivo at 15 mg/kg/day [21]: 47.7%
IC50 (KB): 420 nM
inhibition in vivo at 30 mg/kg/day [22]: 74%
Activity (Mus musculus [23]): <= 15%
Activity (Mus musculus [24]): Toxic

solubility [1]: soluble
SMILES: Cc1c2c3cc(NC(=O)[C@@H]4CCCN4C(=O)[C@@H]4CCCN4)ccc3nc-2n(C)c2ccccc12.Cl.Cl
selectivity ratio [8]: 5
IC50 (LoVo): 360 nM
IC50 (MCF7): 960 nM
IC50 (A549): 540 nM
IC50 (KB): 560 nM

SMILES: Cc1c2ccccc2nc2c1c1cc(NC(=O)[C@@H](N)CO)ccc1n2C
IC50 (KB): 5960 nM

solubility [1]: soluble
SMILES: Cc1c2c3cc(NC(=O)[C@@H](N)Cc4cnc[nH]4)ccc3nc-2n(C)c2ccccc12.Cl
IC50 (KB): 3460 nM

SMILES: COc1cccc2c1C(=O)c1c(O)c3c(c(O)c1C2=O)C[C@@](O)(C(=O)CO)C[C@@H]3O[C@H]1C[C@H](N)[C@H](O)[C@H](C)O1 [DOXORUBICIN HYDROCHLORIDE]
IC50 (LoVo): 110 nM
IC50 (MCF7): 440 nM
IC50 (KB): 840 nM

SMILES: Cc1c2ccccc2nc2c1c1cc(NC(=O)[C@@H](N)Cc3cnc[nH]3)ccc1n2C
IC50 (KB): 5960 nM

logP [2]: -1.9
pKa at 5 µM [10]: 7.2
logD [12]: 0.6
solubility [1]: soluble
SMILES: Cc1c2c3cc(NC(=O)CN)ccc3nc-2n(C)c2ccccc12.Cl.Cl
inhibition in vivo at 30 mg/kg/day [3]: 50.1%
inhibition in vivo at 30 mg/kg/day [4]: 19.7%
Activity (Mus musculus [5]): <= 15%
inhibition in vivo at 15 mg/kg/day [6]: 26.1%
inhibition in vivo at 15 mg/kg/day [7]: 25.8%
selectivity ratio [8]: 5
Activity (Mus musculus [9]): <= 15%
Activity (Mus musculus [11]): Toxic
inhibition in vivo at 30 mg/kg/day [13]: 55.3%
inhibition in vivo at 15 mg/kg/day [14]: 0%
inhibition in vivo at 30 mg/kg/day [15]: 14.3%
inhibition in vivo at 30 mg/kg/day [16]: 13.5%
Activity (Mus musculus [17]): <= 15%
hemolysis at 0.5 h, 300 µM [25]: 42.5%
inhibition in vivo at 15 mg/kg/day [18]: 42.4%
IC50 (LoVo): 880 nM
inhibition in vivo at 15 mg/kg/day [19]: 47.4%
Activity (Mus musculus [20]): <= 15%
IC50 (MCF7): 1450 nM
IC50 (A549): 1310 nM
inhibition in vivo at 15 mg/kg/day [21]: 23.9%
IC50 (KB): 670 nM
inhibition in vivo at 30 mg/kg/day [22]: 54.7%
Activity (Mus musculus [23]): <= 15%
Activity (Mus musculus [24]): Toxic

solubility [1]: soluble
SMILES: Cc1c2c3cc(NC(=O)[C@@H]4CCCN4C(=O)CN)ccc3nc-2n(C)c2ccccc12.Cl.Cl
selectivity ratio [8]: 5
IC50 (LoVo): 440 nM
IC50 (MCF7): 1130 nM
IC50 (A549): 860 nM
IC50 (KB): 700 nM

SMILES: Cc1c2ccccc2nc2c1c1cc(NC(=O)[C@@H]3CCCN3)ccc1n2C
IC50 (KB): 4390 nM

solubility [1]: soluble
SMILES: Cc1c2c3cc(NC(=O)CNC(=O)[C@@H](N)Cc4cnc[nH]4)ccc3nc-2n(C)c2ccccc12.Cl
IC50 (KB): 3640 nM

solubility [1]: soluble
SMILES: Cc1c2c3cc(NC(=O)[C@H]4CCCN4)ccc3nc-2n(C)c2ccccc12.Cl.Cl
selectivity ratio [8]: 5
IC50 (LoVo): 620 nM
IC50 (MCF7): 600 nM
IC50 (A549): 320 nM
IC50 (KB): 730 nM
